Test results published in ChEMBL document CHEMBL2346664, “Synthesis, characterization and in vitro anticancer evaluation of novel 1,2,4-triazolin-3-one derivatives” (2013).

Assays:
Type in all cases: functional
[1] = Growth inhibition of human EKVX cells assessed as cell growth at 10 '-5 M after 48 hrs by sulforhodamine B assay; conditions: read-out: Activity
RPMI-8226 = assay: Growth inhibition of human RPMI8226 cells assessed as cell growth at 10 '-5 M after 48 hrs by sulforhodamine B assay; conditions: RPMI-8226, 48 h, read-out: Activity
SK-MEL-2 = assay: Growth inhibition of human SK-MEL-2 cells assessed as cell growth at 10 '-6 M after 48 hrs by sulforhodamine B assay; conditions: SK-MEL-2, 48 h, read-out: Activity
MDA-MB-468 = assay: Growth inhibition of human MDA-MB-468 cells assessed as cell growth at 10 '-4 M after 48 hrs by sulforhodamine B assay; conditions: MDA-MB-468, 48 h, read-out: Activity
U-251 = assay: Growth inhibition of human U251 cells assessed as cell growth at 10 '-6 M after 48 hrs by sulforhodamine B assay; conditions: U-251, 48 h, read-out: Activity
CAKI-1 [2] = assay: Growth inhibition of human CAKI-1 cells assessed as cell growth at 10 '-7 M after 48 hrs by sulforhodamine B assay; conditions: CAKI-1, 48 h, read-out: Activity
Outline: (§1)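 Percent growth at each of the five concentrations of the 48 h continuous-exposure NCI SRB screen. Drug stocks were in DMSO at 400× the top final concentration and diluted in medium with gentamicin. Growth was calculated as [(Ti-Tz)/(C-Tz)]×100 when Ti ≥ Tz, or [(Ti-Tz)/Tz]×100 when Ti < Tz. Tz plates were fixed at drug addition; untreated wells served as control. Absorbance was read at 515 nm.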

UACC-257 = assay: Growth inhibition of human UACC257 cells assessed as cell growth at 10 '-7 M after 48 hrs by sulforhodamine B assay; conditions: UACC-257, 48 h, read-out: Activity
A549 [3] = assay: Growth inhibition of human A549 cells assessed as cell growth at 10 '-8 M after 48 hrs by sulforhodamine B assay; conditions: A549, 48 h, read-out: Activity; outline: as §1
RXF 393 = assay: Growth inhibition of human RXF393 cells after 48 hrs by sulforhodamine B assay; conditions: RXF 393, 48 h
OVCAR-8 = assay: Growth inhibition of human OVCAR8 cells after 48 hrs by sulforhodamine B assay; conditions: OVCAR-8, 48 h
A549 [4] = assay: Growth inhibition of human A549 cells assessed as cell growth at 10 '-4 M after 48 hrs by sulforhodamine B assay; conditions: A549, 48 h, read-out: Activity; outline: as §1
HT-29 = assay: Growth inhibition of human HT-29 cells after 48 hrs by sulforhodamine B assay; conditions: HT-29, 48 h
Outline: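 NCI 60-cell-line five-dose screen. Cells were plated at 5,000–40,000/well by doubling time and grown 24 h at 37 °C, 5% CO2. Time-zero plates were TCA-fixed. Drug from DMSO stock was tested at 0.01, 0.1, 1, 10 and 100 µM final for 48 h continuous exposure. Read-out was SRB at 515 nm. GI50 is the concentration giving 50% reduction in net protein increase versus untreated control.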

CAKI-1 [5] = assay: Growth inhibition of human CAKI-1 cells assessed as growth inhibition at 10 uM after 48 hrs by sulforhodamine B assay; conditions: CAKI-1, 48 h, read-out: GI
Outline: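 Percent growth inhibition from the single 10^-5 M NCI-60 screen, reported as 100 minus growth percent. Growth percent was measured after 48 h drug exposure at 37 °C, 5% CO2, using TCA fixation, SRB staining and absorbance at 515 nm, against untreated controls and time-zero plates.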

NCI-H522 = assay: Growth inhibition of human NCI-H522 cells assessed as cell growth at 10 '-7 M after 48 hrs by sulforhodamine B assay; conditions: NCI-H522, 48 h, read-out: Activity
PC-3 = assay: Growth inhibition of human PC3 cells assessed as cell growth at 10 '-8 M after 48 hrs by sulforhodamine B assay; conditions: PC-3, 48 h, read-out: Activity
UACC-62 = assay: Growth inhibition of human UACC62 cells assessed as cell growth at 10 '-8 M after 48 hrs by sulforhodamine B assay; conditions: UACC-62, 48 h, read-out: Activity
NCI-H460 = assay: Growth inhibition of human NCI-H460 cells assessed as cell growth at 10 '-8 M after 48 hrs by sulforhodamine B assay; conditions: NCI-H460, 48 h, read-out: Activity
[6] = read-out: LD50 (the source's name)

## Cc1cc(=O)oc2cc(OCCn3c(C)nn(-c4ccc(Cl)cc4)c3=O)ccc12
[1]
  growth at 10 µM: 63%
RPMI-8226
  growth at 10 µM: 50%
SK-MEL-2
  growth at 1 µM: 112%
MDA-MB-468
  growth at 100 µM: -5%
U-251
  growth at 1 µM: 87%
CAKI-1 [2]
  growth at 0.1 µM: 92%
UACC-257
  growth at 0.1 µM: 101%
A549 [3]
  growth at 0.01 µM: 97%
RXF 393
  GI50: 2.76 µM
  TGI: 3 µM
RXF 393; [6]
  CC50: > 1 µM
OVCAR-8
  GI50: 5.17 µM
  TGI: > 1 µM
OVCAR-8; [6]
  CC50: > 1 µM
A549 [4]
  growth at 100 µM: 27%
HT-29
  GI50: 3.82 µM
  TGI: > 1 µM
HT-29; [6]
  CC50: > 1 µM
CAKI-1 [5]
  inhibition of growth at 10 µM: 80.5%
NCI-H522
  growth at 0.1 µM: 96%
PC-3
  growth at 0.01 µM: 97%
UACC-62
  growth at 0.01 µM: 97%
NCI-H460
  growth at 0.01 µM: 104%
